Screens from PubChem BioAssay.
Only some compounds are listed: those with a hit (about 6.8% of all), similar ones and a draw of the others.
HER2 expr 66K: inhibitors of Her2 protein expression, primary screen, SKBR-3 cells, AlphaScreen, 66K library; SKBR-3 HER2 protein level, 18-24 h; active compounds read low; HER2 level % of control, % at 10 µM; actives 0.69% (n = 65,000); Receptor tyrosine-protein kinase erbB-2 (Homo sapiens), P04626;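 active = HER2 level under 5% of the carrier-only control; inconclusive = no clear call, values can overlap the other calls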;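 note: lower value means stronger loss of Her2 protein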
M1 antag: antagonists of rat M1 muscarinic receptor | Muscarinic acetylcholine receptor M1 (Rattus norvegicus), P08482 | CHO-M1 cells, Fluo-4 calcium, ACh EC80 antagonist mode; active compounds read low | B-score at 10 µM | actives 3.4% (n = 64,000);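 active = calcium fluorescence response, raw or row-and-column corrected B-score, differing from the plate sample mean either way at a set confidence level, mostly lower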
HEK293 NFkB inh: inhibitors of PMA/ionomycin-induced NF-kB reporter, primary screen, antigen receptor NF-kB inhibitor project, cell-based, HEK-293 luciferase reporter, luminescence. inhibition, % at 3 µM. HEK-293 NF-kB luciferase reporter. actives 0.21% (n = 62,000);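 active = inhibition above the mean of all tested compounds plus 3 SD, cut at about 40% in these data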
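System: NF-kB luciferase reporter HEK-293 cells | Replication: Single test | Control set: DMSO vs reference inhibitor | Evaluation: % inhibition | Schedule: 1 h pretreatment, 16 h stimulation, 37 °C | Probe or stimulus: PMA with ionomycin | Compound dosing: One dose, 3 µM | Detection: Luciferase luminescence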
Cdc25B block: inhibitors of Cdc25B phosphatase catalytic domain, primary screen, biochemical, OMFP fluorescence; AID 368, 2006; recombinant Cdc25B, OMFP fluorescence Ex485/Em525; inhibition, %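 (compounds tested at 10 µM final in the well)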; actives 0.1% (n = 65,000); M-phase inducer phosphatase 2 (Homo sapiens), P30305; in the data active = inhibition above about 50%
Target sequence (P30305 whole entry, looked up, the tested form may be a part): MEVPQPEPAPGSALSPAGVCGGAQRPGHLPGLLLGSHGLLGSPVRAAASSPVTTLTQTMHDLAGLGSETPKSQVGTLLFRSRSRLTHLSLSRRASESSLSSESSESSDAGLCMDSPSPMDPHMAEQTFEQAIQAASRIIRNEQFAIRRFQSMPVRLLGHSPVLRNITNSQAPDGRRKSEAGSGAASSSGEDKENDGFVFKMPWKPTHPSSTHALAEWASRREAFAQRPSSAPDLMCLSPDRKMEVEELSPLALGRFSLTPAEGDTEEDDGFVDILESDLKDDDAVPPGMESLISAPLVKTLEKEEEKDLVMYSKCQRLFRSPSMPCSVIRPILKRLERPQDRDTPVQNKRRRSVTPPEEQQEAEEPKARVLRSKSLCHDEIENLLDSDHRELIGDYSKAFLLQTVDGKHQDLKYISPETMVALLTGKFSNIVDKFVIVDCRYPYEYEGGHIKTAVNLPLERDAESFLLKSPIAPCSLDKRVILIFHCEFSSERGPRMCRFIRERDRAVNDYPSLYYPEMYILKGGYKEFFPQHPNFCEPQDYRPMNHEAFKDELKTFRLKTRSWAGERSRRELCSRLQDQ
M1 agonist: M1 muscarinic receptor agonists, primary screen, CHO-M1 cells, Fluo-4 calcium, agonist mode | Muscarinic acetylcholine receptor M1 | Fluo-4 calcium fluorescence; active compounds read high | B-score at 10 µM | actives 3% (n = 64,000);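 active = fluorescence rise, raw or as B-score row- and column-corrected plate score, outside the 99.7% band of its plate's samples, either direction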
MKP-1 inh: MKP-1 phosphatase inhibitors, primary screen, biochemical, in vitro; Dual specificity protein phosphatase 1 (Homo sapiens), P28562; recombinant MKP-1, OMFP hydrolysis fluorescence; inhibition, %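 (compounds tested at a single concentration somewhere between 10 and 100 µM)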; actives 0.15% (n = 65,000); AID 374, 2006;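 active = inhibition above about 50%, limit read from the data; inconclusive = inhibition over screen mean plus 3 SD, below that limit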
M1 ag confirm: rat M1 muscarinic receptor agonists, confirmation, CHO-M1 cells, Fluo-4 calcium, duplicate retest | shares compounds with M1 agonist | actives 19% (n = 1,700) | AID 1488, 2009 | Fluo-4 calcium fluorescence, agonist mode; actives lie on both sides | fluorescence change (max-min) at 10 µM;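 active = fluorescence change differs from the solvent-only DMSO control mean at a set confidence level in both duplicate runs; inconclusive = differs from solvent-only control mean in just one of two runs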;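 note: an EC20 dose of acetylcholine follows compound addition during the same imaging run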
M4 agonist ctr: agonist activity at rat M4 receptor, confirmation, counter-screen for M1 allosteric modulator project, cell-based, agonist mode. shares compounds with M1 agonist. CHO M4/Gqi5 cells, Fluo-4 calcium fluorescence; actives lie on both sides. fluorescence change (max-min) at 10 µM. actives 9% (n = 1,700). AID 1741, 2009;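 active = fluorescence change differing from the plate's solvent-only control wells at 99.7% confidence in both duplicates, whether higher or lower; inconclusive = differs from solvent controls in only one of two duplicates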
Large screens that a line does not name were inactive (follow-up assays come after a bar, where shown).

Cc1ccc(OCC(=O)N2CCC(N3CCCCCC3)CC2)cc1	none (no result: HEK293 NFkB inh)
O=C(NCc1ccc2c(c1)OCO2)C1CCN(c2ccc(S(=O)(=O)N3CCCC3)cc2)CC1	M1 agonist 2.6 | M1 ag confirm inactive | M4 agonist ctr inactive
CC1CN(c2nc3ccccc3nc2C(C#N)C(=O)OC2CCCCC2)CC(C)O1 (configuration not stated)	M1 agonist 38 | M1 ag confirm inconclusive | M4 agonist ctr inactive
CCC(C)(C)n1nnnc1CN(Cc1cc2cc(OC)ccc2[nH]c1=O)C1CCCC1	M1 agonist 2.6 | M1 ag confirm inactive | M4 agonist ctr inactive
O=C(C1=COCCO1)N1CCN(C(c2ccccc2)c2ccccc2)CC1	none
O=C(NC1CCCCC1)N(Cc1cc2cc3c(cc2[nH]c1=O)OCCO3)CC1CCCO1 (configuration not stated)	none
C=CCNS(=O)(=O)c1nc(C)c(Cl)c(C)c1C#N	none (no result: M1 antag, M1 agonist)
O=C(CSc1nc(-c2ccco2)cc(C(F)(F)F)n1)NCCCn1ccnc1	M1 agonist 10 | M1 ag confirm inactive | M4 agonist ctr inactive
COc1ccc(Cn2c(O)cc(=O)[nH]c2=O)cc1	none (no result: HEK293 NFkB inh)
O=C(Nc1cccnc1)c1ccc(Cl)c(S(=O)(=O)N2CCCCCC2)c1	M1 agonist 2.4 | M1 ag confirm inconclusive | M4 agonist ctr inactive
CCN1CCN(c2nc3ccccc3nc2C(C#N)C(=O)OCc2ccccc2)CC1 (configuration not stated)	none
O=C(c1ccccc1)C(CCC(CN1CCOCC1)C(=O)c1ccccc1)CN1CCOCC1 (configuration not stated)	none (no result: HEK293 NFkB inh)
COc1ccc(NC(C)=O)cc1NC(=O)CSc1nnc(-c2cccnc2)n1C	none
COC(C)(C)[C@]12CC(O)(c3ccccc3)ON1[C@H]1CCCCC1N2O (some centres not stated)	none
CCS(=O)(=O)N1CCCC(C(=O)NCc2ccc3c(c2)OCO3)C1 (configuration not stated)	none
CCOC(=O)c1ccc2[nH]c(C)cc(=O)c2c1	none
CCc1nc(NCc2ccccn2)c2oc3ccccc3c2n1	M1 agonist 4.2 | M1 ag confirm -24 | M4 agonist ctr inconclusive
CSc1ncccc1C(=O)OCC(=O)NC1CCS(=O)(=O)C1 (configuration not stated)	none
COc1ccc(S(=O)(=O)N2CCN(C3CCCCCCC3)CC2)cc1	none
CCOC(=O)C1CCN(Cc2ccc(F)cc2)CC1	none
CC(C)CCNC(=O)CN(Cc1ccc2c(c1)OCO2)C(=O)CCC(=O)Nc1ccccn1	none
CC(C)Cn1cnc2c(c1=O)c1nc3ccccc3nc1n2Cc1ccc2c(c1)OCO2	none (no result: HEK293 NFkB inh)
Cc1ccc(OCc2nnc(SCc3nc4ccccc4[nH]3)n2Cc2ccco2)cc1	M1 agonist 5.5 | M1 ag confirm inconclusive | M4 agonist ctr inactive
O=C(CSCC(=O)N1CCCCC1)Nc1nc(-c2cccs2)cs1	M1 agonist 5.7 | M1 ag confirm inactive | M4 agonist ctr inactive
C=CCn1c(SCC(=O)c2ccc(OC)cc2)nnc1C(C)NC(=O)c1cccs1 (configuration not stated)	M1 agonist -2.8 | M1 ag confirm inconclusive | M4 agonist ctr inactive
Clc1ccc2[nH]c3c(NCCN4CCOCC4)ncnc3c2c1	none (no result: HEK293 NFkB inh)
COc1cc(NC(=O)C2CC(=O)NC3=C2C(=O)CC(C)(C)C3)c(OC)cc1Cl (configuration not stated)	M1 agonist 16 | M1 ag confirm inactive | M4 agonist ctr inactive
CC(=O)Nc1cccc(-c2csc(NCc3ccco3)n2)c1	none
c1ccc(Nc2nc(N3CCCCC3)nc(N3CCNCC3)n2)cc1	M1 agonist 11 | M1 ag confirm inactive | M4 agonist ctr inactive
O=C(NCc1cccs1)Nc1ccc2c(c1)OCO2	M1 agonist 3.1 | M1 ag confirm inconclusive | M4 agonist ctr inactive
COc1cccc(-c2cc(C(F)(F)F)n3ncc(C(=O)NCC4CCCO4)c3n2)c1 (configuration not stated)	M1 agonist 6.6 | M1 ag confirm inconclusive | M4 agonist ctr inactive
O=C(Nc1cccnc1)c1cccc(S(=O)(=O)N2CCOCC2)c1	none
CCOC(=O)N1CCC(n2c(SCC(=O)NCc3ccccc3)nc3ccccc3c2=O)CC1	M1 agonist 3.6 | M1 ag confirm inactive | M4 agonist ctr inactive
CC(=O)c1sc(NC(=O)C=C(C)C)nc1C	M1 agonist -2.2 | M1 ag confirm -25 | M4 agonist ctr inactive
COc1cccc(N2CCN(Cc3coc4c(Cl)cc(Cl)cc4c3=O)CC2)c1	none
O=C1N(CCCCN2C(=O)C3(OCCO3)c3ccccc32)c2ccccc2C12OCCO2	M1 agonist 3.1 | M1 ag confirm inactive | M4 agonist ctr inactive
O=C(NCc1ccco1)C(Cc1ccccc1)N1C(=O)C2C3C=CC(C3)C2C1=O (configuration not stated)	M1 agonist 4.5 | M1 ag confirm inconclusive | M4 agonist ctr inactive
COCCCNC(=O)C(C#N)c1nc2ccccc2nc1N1CCCC1 (configuration not stated)	M1 agonist 340 (no result: HEK293 NFkB inh) | M1 ag confirm 230 | M4 agonist ctr 749
O=C(CSc1nc(-c2cccs2)cc(C(F)(F)F)n1)NCCCn1ccnc1	none
Cc1cccc(N2CCN(C(=O)Cn3sc4nc(C)cc(C)c4c3=O)CC2C)c1 (configuration not stated)	M1 agonist 5.3 | M1 ag confirm -24 | M4 agonist ctr -67
COc1ccc(CC(=O)Nc2cccc(-c3nnc(-c4cccc(C)c4)o3)c2)cc1OC	HER2 expr 66K -0.4, M1 antag -7.3, M1 agonist 6.6 | M1 ag confirm inactive | M4 agonist ctr inconclusive
c1ccc(Cn2c(-c3ccco3)nc3nc4ccccc4nc32)cc1	M1 agonist 3.7 | M1 ag confirm inconclusive | M4 agonist ctr inconclusive
